Entries after “also recorded” stand apart in the source; their conditions may differ.
Legend:
PDGFB-glioma = test: RCAS/tv-a PDGFB glioma mouse model; type: in vivo; details: for tumor density by olig-2 immunostaining: each arm at its regimen (ST-401 regimen 2; TMZ 50 mg/kg); for necrotic area: end-stage histopathology, each arm at its regimen
MGG8 cells [1] = test: cells in S phase, BrdU incorporation, MGG8; type: cell-based, human; details: NOC 3 μM
MGG8 cells [2] = test: cell viability WST-1, MGG8; type: cell-based, human; details: 72 h
T98G cells [3] = test: cells in S phase, BrdU incorporation, T98G; type: cell-based, human
[4] = system: PD-glioma isolates (proneural, mesenchymal, classical, MGG8); test: viability of PD-glioma isolates; type: cell-based; details: Homo sapiens, read-out: IC50, antitumor activity (viability, WST-1)
[5] = pharmacokinetics, plasma and brain by LC-MS; type: in vivo, mouse
CD1 mice = test: maximal tolerated dose and dose range finding; type: in vivo, mouse; details: bidaily i.p. 20 mg/kg, 5 days/week for 4 weeks
Outline: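 CD1 mice dosed i.p. at 5, 10, 20, 50, 100 or 150 mg/kg, or with the corresponding volume of no-drug formulation (vehicle). Monitored for signs of general distress. Regimen 2: 20 mg/kg i.p. bidaily, 5 days/week for 4 weeks.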

COLO205 cells = test: NCI-60 cancer cell panel, COLO205; type: cell-based; details: Homo sapiens, COLO 205
[6] = system: six human glioma cell lines (SF-268, SF-295, SF-539, SNB-19, SNB-75, U251); test: NCI-60 cell line panel, six glioma lines; type: cell-based; details: read-out: IC50s (growth inhibition, TGI50 in Figure 2A)
[7] = system: tubulin (colchicine site); test: [3H]colchicine binding to purified tubulin; details: 5 μM compound; mean of n = 3
[8] = system: COLO205 cell-derived subcutaneous xenografts; test: COLO205 xenograft flank tumor model; type: in vivo, mouse
T98G cells [9] = test: cell viability WST-1, T98G; type: cell-based; details: Homo sapiens, 72 h, read-out: IC50, overall cell viability
tubulin = tubulin assembly, pelleting assay; type: biochemical; details: compared to ST-360
Outline: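 Tubulin assembly assessed by pelleting assay, with release of free tubulin measured. Mean ± SEM from 3 to 5 experiments.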

HCT116 cells = test: live cell imaging of MT assembly rates; type: cell-based, human
Outline: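 HCT116 cells expressing EB1-GFP to label growing microtubule ends. Imaged at a single Z-plane at 500-ms intervals. Assembly rates scored in interphase cells by particle tracking, before treatment and again after compound wash-out (POST).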

BG5 PD-glioma cells = test: tumor microtube; type: cell-based, human; details: Y-27632 50 μM
Outline: (§1)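 GFP-expressing patient-derived S24 and BG5 glioma cells treated with increasing test-compound concentrations (e.g. 30 and 300 nM) or controls: DMSO 1% vehicle, Y-27632 50 μM, nocodazole 300 nM. Stained with Ho342/EthD2. TM number and length per cell quantified semi-automatically from immunofluorescence images via a machine learning-based workflow. Two-way ANOVA, Tukey post-test.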

S24 PD-glioma cells [10] = test: tumor microtube; type: cell-based, human; details: Y-27632 50 μM
Outline: as §1

S24 PD-glioma cells [11] = test: cell death of S24 PD-glioma; type: cell-based, human; details: Y-27632 50 mM (as printed in Figure S3), 24 h
Outline: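 GFP-expressing patient-derived S24 glioma cells treated alongside vehicle (DMSO 1%), then stained with Ho342 and EthD2 and imaged by fluorescence microscopy.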

For Cn1nnc2c(C(N)=O)ncn2c1=O [TMZ, temozolomide, reference compound], the average median survival (PDGFB-glioma; TMZ 50 mg/kg once per day, 5 days/week for 4 weeks, control 20 days) was 30 days, the “extension of average median survival” value (PDGFB-glioma; TMZ 50 mg/kg once per day, 5 days/week for 4 weeks, versus control) was 50% and the “tumor density by olig-2 immunostaining” value (PDGFB-glioma) was “increase”. The necrotic area (PDGFB-glioma) was “unchanged”.

With COC(=O)Nc1nc2ccc(C(=O)c3cccs3)cc2[nH]1 [NOC, nocodazole, reference compound] the “effect on number of cells in S phase” value (MGG8 cells [1]) was “reduce; also recorded: overall less active”, the “reduction of cell viability” value (MGG8 cells [2]; NOC 3 µM, WST-1) was 18% and the “effect on number of cells in S phase” value (T98G cells [3]; NOC 3 μM, BrdU) was “Lack of response”.

For CCn1c2ccccc2c2cc(C(O)c3cccc4ncccc34)ccc21 (centres unmarked) [ST-401, (9‐ethyl‐9H‐carbazol‐3‐yl)(quinolin‐5‐yl)methanol], the average survival (PDGFB-glioma; ST-401+RT arm) was 50 days, the average survival (PDGFB-glioma; ST-401+TMZ arm) was 46 days and the “effect on average median survival, single agent” value (PDGFB-glioma; ST-401 regimen 2) was “did not affect average median survival”. For the same molecule, the “enhancement of the therapeutic efficacy of RT” value (PDGFB-glioma; ST-401 regimen 2 + RT single dose 10-Gy) was 66%, the “enhancement of the therapeutic efficacy of TMZ” value (PDGFB-glioma; ST-401 regimen 2 + TMZ 50 mg/kg) was 60% and the “increase in mitotic figures versus control arm” value (PDGFB-glioma; ST-401 regimen 2, H&E, end stage) was 69%. The “increase in tumor density (relative area of HA expression)” value (PDGFB-glioma; ST-401 regimen 2, semi-quantitative IHC) was 54%, the “tumor density by olig-2 immunostaining” value (PDGFB-glioma) was “increase” and the necrotic area (PDGFB-glioma) was “did not reach significance”. The IC50 [4] was 24 to 47 nM, the “time plasma levels remained above 250 nM” value ([5]; bidaily i.p. injections of 20 mg/kg) was “approximately 16 h” and the half-life ([5]; mouse, brain, ip, 150 mg/kg) was ~6 h. For the same molecule, the “concentration reached in brain” value ([5]; single i.p. 150 mg/kg) was “micromolar concentrations”, the “concentration reached in brain” value ([5]; single i.p. 20 and 5 mg/kg, 30 min) was “micromolar concentrations” and the plasma concentration ([5]; three i.p. injections of 20 mg/kg separated by 8 and 16 h, over 24 h) was “above 250 nM”. The “adverse effects (Regimen 2)” value (CD1 mice) was “did not trigger adverse effects”, the IC50 (COLO205 cells) was 38 nM and the IC50 [6] was 23 to 69 nM. The “competition for [3H]colchicine binding to tubulin” value [7] was 89%, the “treated tumors that stopped growing despite ending the treatment” value ([8]; Regimen 2) was “approximately 50%” and the “life-expectancy / survival of treated mice” value ([8]; Regimen 2, n = 10 mice per arm) was “significant increase in average survival; also recorded: doubling”. For the same molecule, the “time without recurrence after ending treatment” value ([8]; tumors that stopped growing) was ≥ 28 days, the IC50 (T98G cells [9]) was 36 nM and the IC50 (MGG8 cells [2]; Homo sapiens, read-out: IC50, overall cell viability) was 14 nM. For the same molecule, the “MT disassembly (Δ release of free tubulin)” value (tubulin) was “greater MT disassembly”, the “time for MT assembly to reach initial rates after wash-out” value (HCT116 cells; 100 nM, after wash-out) was ≤ 15 min and the “reduction in MT assembly rate” value (HCT116 cells; 100 nM, interphase cells, compared to NOC 100 nM) was “milder reduction”. For the same molecule, the “inhibition of MT assembly” value (HCT116 cells; 200 nM, within 15 min) was “completely and reversibly inhibited all MT assembly” and the “response on number of cells in S phase” value (T98G cells [3]; 72 h, BrdU incorporation, concentration-response) was “absent”.

With C[C@@H](N)[C@H]1CC[C@H](C(=O)Nc2ccncc2)CC1 [Y-27632] the “effect on TM length/cell” value (BG5 PD-glioma cells) was “increased”, the “effect on TM number/cell” value (BG5 PD-glioma cells) was “increased” and the “effect on TM length/cell” value (S24 PD-glioma cells [10]) was “increased”. The “effect on TM number/cell” value (S24 PD-glioma cells [10]) was “increased” and the “effect on cell death / viability” value (S24 PD-glioma cells [11]) was “did not affect cell viability”.

Source: paper PMC7813200 (Neuro-oncology Advances, 2020)
